# System: Escherichia coli
# Test: MIC against aerobic organism Escherichia coli strain 2891
# Type: functional
# Conditions: Escherichia coli; read-out: MIC
# In short: (§1)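 Agar-dilution MIC in µg/mL against aerobic bacterial strains on tryptocase soy agar, with inoculum applied as spots. Most series used 10^5 cfu per spot, and a later series used 10^4 cfu per spot. In some tables, footnoted strains were instead tested on Mueller-Hinton or nutrient agar. β-Lactamase-producing strains are flagged.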
row,SMILES,MIC [µg/mL]
1,CC[n+]1ccc(N[C@@H]2C(=O)N3C(C(=O)[O-])=C(CSc4nnnn4C)CS[C@H]23)cc1,< 0.5
2,COc1ccc(C[n+]2ccc(N[C@@H]3C(=O)N4C(C(=O)[O-])=C(CSc5nnnn5C)CS[C@H]34)cc2)cc1,0.25
3,COC[n+]1ccc(N[C@@H]2C(=O)N3C(C(=O)[O-])=C(CSc4nnnn4C)CS[C@H]23)cc1,0.125

# The next lines start with the values.
row,MIC [µg/mL],SMILES
1,4,CC1=C(C(=O)[O-])N2C(=O)[C@@H](Nc3cc[n+](Cc4ccccc4)cc3)[C@H]2SC1
2,< 0.06,Cn1nnnc1SCC1=C(C(=O)[O-])N2C(=O)[C@@H](Nc3cc[n+](COCC(Cl)(Cl)Cl)cc3)[C@H]2SC1

# System: Klebsiella aerogenes
# Test: Minimum inhibitory concentration against aerobic organism Enterobacter aerogenes strain 2906
# Type: functional
# Conditions: Klebsiella aerogenes; read-out: MIC
# In short: as §1
row,SMILES,MIC [µg/mL]
1,CC[n+]1ccc(N[C@@H]2C(=O)N3C(C(=O)[O-])=C(CSc4nnnn4C)CS[C@H]23)cc1,0.5
2,COc1ccc(C[n+]2ccc(N[C@@H]3C(=O)N4C(C(=O)[O-])=C(CSc5nnnn5C)CS[C@H]34)cc2)cc1,4
3,COC[n+]1ccc(N[C@@H]2C(=O)N3C(C(=O)[O-])=C(CSc4nnnn4C)CS[C@H]23)cc1,64

# Other lines, results leading:
row,MIC [µg/mL],SMILES
1,128,CC1=C(C(=O)[O-])N2C(=O)[C@@H](Nc3cc[n+](Cc4ccccc4)cc3)[C@H]2SC1
2,8,Cn1nnnc1SCC1=C(C(=O)[O-])N2C(=O)[C@@H](Nc3cc[n+](COCC(Cl)(Cl)Cl)cc3)[C@H]2SC1

# System: Enterobacter cloacae
# Test: Minimum inhibitory concentration against aerobic organism Enterobacter cloacae strain 2646
# Type: functional
# Conditions: Enterobacter cloacae; read-out: MIC
# In short: as §1
row,SMILES,MIC [µg/mL]
1,CC[n+]1ccc(N[C@@H]2C(=O)N3C(C(=O)[O-])=C(CSc4nnnn4C)CS[C@H]23)cc1,2
2,COc1ccc(C[n+]2ccc(N[C@@H]3C(=O)N4C(C(=O)[O-])=C(CSc5nnnn5C)CS[C@H]34)cc2)cc1,8
3,COC[n+]1ccc(N[C@@H]2C(=O)N3C(C(=O)[O-])=C(CSc4nnnn4C)CS[C@H]23)cc1,32

# Now from value to compound:
row,MIC [µg/mL],SMILES
1,64,CC1=C(C(=O)[O-])N2C(=O)[C@@H](Nc3cc[n+](Cc4ccccc4)cc3)[C@H]2SC1
2,0.125,Cn1nnnc1SCC1=C(C(=O)[O-])N2C(=O)[C@@H](Nc3cc[n+](COCC(Cl)(Cl)Cl)cc3)[C@H]2SC1

# System: Klebsiella pneumoniae
# Test: Minimum inhibitory concentration against aerobic organism Klebsiella pneumoniae strain 2882
# Type: functional
# Conditions: Klebsiella pneumoniae; read-out: MIC
# In short: as §1
row,SMILES,MIC [µg/mL]
1,CC[n+]1ccc(N[C@@H]2C(=O)N3C(C(=O)[O-])=C(CSc4nnnn4C)CS[C@H]23)cc1,1
2,COc1ccc(C[n+]2ccc(N[C@@H]3C(=O)N4C(C(=O)[O-])=C(CSc5nnnn5C)CS[C@H]34)cc2)cc1,0.5
3,COC[n+]1ccc(N[C@@H]2C(=O)N3C(C(=O)[O-])=C(CSc4nnnn4C)CS[C@H]23)cc1,1

# More lines, now with the values ahead:
row,MIC [µg/mL],SMILES
1,32,CC1=C(C(=O)[O-])N2C(=O)[C@@H](Nc3cc[n+](Cc4ccccc4)cc3)[C@H]2SC1
2,0.125,Cn1nnnc1SCC1=C(C(=O)[O-])N2C(=O)[C@@H](Nc3cc[n+](COCC(Cl)(Cl)Cl)cc3)[C@H]2SC1

# System: Morganella morganii
# Test: Minimum inhibitory concentration against aerobic organism Morganella morganii strain 2833
# Type: functional
# Conditions: Morganella morganii; read-out: MIC
# In short: as §1
row,SMILES,MIC [µg/mL]
1,CC[n+]1ccc(N[C@@H]2C(=O)N3C(C(=O)[O-])=C(CSc4nnnn4C)CS[C@H]23)cc1,0.5
2,COc1ccc(C[n+]2ccc(N[C@@H]3C(=O)N4C(C(=O)[O-])=C(CSc5nnnn5C)CS[C@H]34)cc2)cc1,16
3,COC[n+]1ccc(N[C@@H]2C(=O)N3C(C(=O)[O-])=C(CSc4nnnn4C)CS[C@H]23)cc1,> 128

# Continued, values first:
row,MIC [µg/mL],SMILES
1,> 128,CC1=C(C(=O)[O-])N2C(=O)[C@@H](Nc3cc[n+](Cc4ccccc4)cc3)[C@H]2SC1
2,32,Cn1nnnc1SCC1=C(C(=O)[O-])N2C(=O)[C@@H](Nc3cc[n+](COCC(Cl)(Cl)Cl)cc3)[C@H]2SC1

# System: Pseudomonas aeruginosa
# Test: Minimum inhibitory concentration against aerobic organism Pseudomonas aeruginosa strain 2835
# Type: functional
# Conditions: not given
# In short: as §1
row,SMILES,MIC [µg/mL]
1,CC[n+]1ccc(N[C@@H]2C(=O)N3C(C(=O)[O-])=C(CSc4nnnn4C)CS[C@H]23)cc1,> 128
2,COc1ccc(C[n+]2ccc(N[C@@H]3C(=O)N4C(C(=O)[O-])=C(CSc5nnnn5C)CS[C@H]34)cc2)cc1,> 64
3,COC[n+]1ccc(N[C@@H]2C(=O)N3C(C(=O)[O-])=C(CSc4nnnn4C)CS[C@H]23)cc1,> 128

# Second part, the compound after the results:
row,MIC [µg/mL],SMILES
1,> 128,CC1=C(C(=O)[O-])N2C(=O)[C@@H](Nc3cc[n+](Cc4ccccc4)cc3)[C@H]2SC1
2,> 128,Cn1nnnc1SCC1=C(C(=O)[O-])N2C(=O)[C@@H](Nc3cc[n+](COCC(Cl)(Cl)Cl)cc3)[C@H]2SC1

# System: Proteus mirabilis
# Test: Minimum inhibitory concentration against aerobic organism Proteus mirabilis strain 2830
# Type: functional
# Conditions: Proteus mirabilis; read-out: MIC
# In short: as §1
row,SMILES,MIC [µg/mL]
1,CC[n+]1ccc(N[C@@H]2C(=O)N3C(C(=O)[O-])=C(CSc4nnnn4C)CS[C@H]23)cc1,2
2,COc1ccc(C[n+]2ccc(N[C@@H]3C(=O)N4C(C(=O)[O-])=C(CSc5nnnn5C)CS[C@H]34)cc2)cc1,16
3,COC[n+]1ccc(N[C@@H]2C(=O)N3C(C(=O)[O-])=C(CSc4nnnn4C)CS[C@H]23)cc1,64

# Other lines, results leading:
row,MIC [µg/mL],SMILES
1,> 128,CC1=C(C(=O)[O-])N2C(=O)[C@@H](Nc3cc[n+](Cc4ccccc4)cc3)[C@H]2SC1
2,64,Cn1nnnc1SCC1=C(C(=O)[O-])N2C(=O)[C@@H](Nc3cc[n+](COCC(Cl)(Cl)Cl)cc3)[C@H]2SC1

# System: Proteus vulgaris
# Test: Minimum inhibitory concentration against aerobic organism Proteus vulgaris strain 2829
# Type: functional
# Conditions: Proteus vulgaris; read-out: MIC
# In short: as §1
row,SMILES,MIC [µg/mL]
1,CC[n+]1ccc(N[C@@H]2C(=O)N3C(C(=O)[O-])=C(CSc4nnnn4C)CS[C@H]23)cc1,< 0.06
2,COc1ccc(C[n+]2ccc(N[C@@H]3C(=O)N4C(C(=O)[O-])=C(CSc5nnnn5C)CS[C@H]34)cc2)cc1,< 0.06
3,COC[n+]1ccc(N[C@@H]2C(=O)N3C(C(=O)[O-])=C(CSc4nnnn4C)CS[C@H]23)cc1,< 0.06

# The remaining lines, values ahead:
row,MIC [µg/mL],SMILES
1,> 128,CC1=C(C(=O)[O-])N2C(=O)[C@@H](Nc3cc[n+](Cc4ccccc4)cc3)[C@H]2SC1
2,< 0.06,Cn1nnnc1SCC1=C(C(=O)[O-])N2C(=O)[C@@H](Nc3cc[n+](COCC(Cl)(Cl)Cl)cc3)[C@H]2SC1

# System: not listed separately
# Test: Minimum inhibitory concentration against aerobic organism Salmonella schottmuelleri strain 2837
# Type: functional
# Conditions: Salmonella; read-out: MIC
# In short: as §1
row,SMILES,MIC [µg/mL]
1,CC[n+]1ccc(N[C@@H]2C(=O)N3C(C(=O)[O-])=C(CSc4nnnn4C)CS[C@H]23)cc1,4
2,COc1ccc(C[n+]2ccc(N[C@@H]3C(=O)N4C(C(=O)[O-])=C(CSc5nnnn5C)CS[C@H]34)cc2)cc1,0.125
3,COC[n+]1ccc(N[C@@H]2C(=O)N3C(C(=O)[O-])=C(CSc4nnnn4C)CS[C@H]23)cc1,1

# Other lines, results leading:
row,MIC [µg/mL],SMILES
1,0.5,CC1=C(C(=O)[O-])N2C(=O)[C@@H](Nc3cc[n+](Cc4ccccc4)cc3)[C@H]2SC1
2,< 0.06,Cn1nnnc1SCC1=C(C(=O)[O-])N2C(=O)[C@@H](Nc3cc[n+](COCC(Cl)(Cl)Cl)cc3)[C@H]2SC1

# System: Serratia marcescens
# Test: Minimum inhibitory concentration against aerobic organism Serratia marcescens strain 2852
# Type: functional
# Conditions: Serratia marcescens; read-out: MIC
# In short: as §1
row,SMILES,MIC [µg/mL]
1,CC[n+]1ccc(N[C@@H]2C(=O)N3C(C(=O)[O-])=C(CSc4nnnn4C)CS[C@H]23)cc1,> 128
2,COc1ccc(C[n+]2ccc(N[C@@H]3C(=O)N4C(C(=O)[O-])=C(CSc5nnnn5C)CS[C@H]34)cc2)cc1,64
3,COC[n+]1ccc(N[C@@H]2C(=O)N3C(C(=O)[O-])=C(CSc4nnnn4C)CS[C@H]23)cc1,> 128

# Other lines, results leading:
row,MIC [µg/mL],SMILES
1,> 128,CC1=C(C(=O)[O-])N2C(=O)[C@@H](Nc3cc[n+](Cc4ccccc4)cc3)[C@H]2SC1
2,64,Cn1nnnc1SCC1=C(C(=O)[O-])N2C(=O)[C@@H](Nc3cc[n+](COCC(Cl)(Cl)Cl)cc3)[C@H]2SC1

# System: Streptococcus pyogenes
# Test: Minimum inhibitory concentration against aerobic organism Streptococcus pyogenes strain 3124
# Type: functional
# Conditions: Streptococcus pyogenes; read-out: MIC
# In short: as §1
row,SMILES,MIC [µg/mL]
1,CC[n+]1ccc(N[C@@H]2C(=O)N3C(C(=O)[O-])=C(CSc4nnnn4C)CS[C@H]23)cc1,1
2,COc1ccc(C[n+]2ccc(N[C@@H]3C(=O)N4C(C(=O)[O-])=C(CSc5nnnn5C)CS[C@H]34)cc2)cc1,< 0.06
3,COC[n+]1ccc(N[C@@H]2C(=O)N3C(C(=O)[O-])=C(CSc4nnnn4C)CS[C@H]23)cc1,0.125

# Results, then the compound that gave them:
row,MIC [µg/mL],SMILES
1,0.06,CC1=C(C(=O)[O-])N2C(=O)[C@@H](Nc3cc[n+](Cc4ccccc4)cc3)[C@H]2SC1
2,< 0.06,Cn1nnnc1SCC1=C(C(=O)[O-])N2C(=O)[C@@H](Nc3cc[n+](COCC(Cl)(Cl)Cl)cc3)[C@H]2SC1

# System: Staphylococcus aureus
# Test: Minimum inhibitory concentration against aerobic organism Staphylococcus aureus strain 2868
# Type: functional
# Conditions: Staphylococcus aureus; read-out: MIC
# In short: as §1
row,SMILES,MIC [µg/mL]
1,CC[n+]1ccc(N[C@@H]2C(=O)N3C(C(=O)[O-])=C(CSc4nnnn4C)CS[C@H]23)cc1,64
2,COc1ccc(C[n+]2ccc(N[C@@H]3C(=O)N4C(C(=O)[O-])=C(CSc5nnnn5C)CS[C@H]34)cc2)cc1,8
3,COC[n+]1ccc(N[C@@H]2C(=O)N3C(C(=O)[O-])=C(CSc4nnnn4C)CS[C@H]23)cc1,16

# Now from value to compound:
row,MIC [µg/mL],SMILES
1,64,CC1=C(C(=O)[O-])N2C(=O)[C@@H](Nc3cc[n+](Cc4ccccc4)cc3)[C@H]2SC1
2,2,Cn1nnnc1SCC1=C(C(=O)[O-])N2C(=O)[C@@H](Nc3cc[n+](COCC(Cl)(Cl)Cl)cc3)[C@H]2SC1

# System: Enterococcus faecalis
# Test: Minimum inhibitory concentration against aerobic organism Streptococcus faecalis strain 2864
# Type: functional
# Conditions: not given
# In short: as §1
row,SMILES,MIC [µg/mL]
1,CC[n+]1ccc(N[C@@H]2C(=O)N3C(C(=O)[O-])=C(CSc4nnnn4C)CS[C@H]23)cc1,> 128
2,COc1ccc(C[n+]2ccc(N[C@@H]3C(=O)N4C(C(=O)[O-])=C(CSc5nnnn5C)CS[C@H]34)cc2)cc1,> 64
3,COC[n+]1ccc(N[C@@H]2C(=O)N3C(C(=O)[O-])=C(CSc4nnnn4C)CS[C@H]23)cc1,> 128

# More lines, now with the values ahead:
row,MIC [µg/mL],SMILES
1,128,CC1=C(C(=O)[O-])N2C(=O)[C@@H](Nc3cc[n+](Cc4ccccc4)cc3)[C@H]2SC1
2,> 128,Cn1nnnc1SCC1=C(C(=O)[O-])N2C(=O)[C@@H](Nc3cc[n+](COCC(Cl)(Cl)Cl)cc3)[C@H]2SC1

# System: Shigella
# Test: Minimum inhibitory concentration against aerobic organism Shigella species strain 2880
# Type: functional
# Conditions: Shigella; read-out: MIC
# In short: as §1
row,SMILES,MIC [µg/mL]
1,CC[n+]1ccc(N[C@@H]2C(=O)N3C(C(=O)[O-])=C(CSc4nnnn4C)CS[C@H]23)cc1,< 0.5
2,COc1ccc(C[n+]2ccc(N[C@@H]3C(=O)N4C(C(=O)[O-])=C(CSc5nnnn5C)CS[C@H]34)cc2)cc1,0.5
3,COC[n+]1ccc(N[C@@H]2C(=O)N3C(C(=O)[O-])=C(CSc4nnnn4C)CS[C@H]23)cc1,0.5

# Next, values leading:
row,MIC [µg/mL],SMILES
1,2,CC1=C(C(=O)[O-])N2C(=O)[C@@H](Nc3cc[n+](Cc4ccccc4)cc3)[C@H]2SC1
2,< 0.06,Cn1nnnc1SCC1=C(C(=O)[O-])N2C(=O)[C@@H](Nc3cc[n+](COCC(Cl)(Cl)Cl)cc3)[C@H]2SC1

# — ChEMBL document CHEMBL1122046, “Quaternary heterocyclylamino beta-lactams: a generic alternative to the classical acylamino side chain” (1982)
